Among the data in ChEMBL document CHEMBL1817584, “Synthesis of novel fluconazoliums and their evaluation for antibacterial and antifungal activities” (2011) are Ratio and MIC values, retold here.

Format in all cases: functional
The test system of experiment [1] is Pseudomonas aeruginosa. In words: Ratio of Chloromycin MIC to compound MIC for Pseudomonas aeruginosa ATCC 27853.
Experiment [2] deals with Staphylococcus aureus. Briefly: Ratio of Chloromycin MIC to compound MIC for Staphylococcus aureus ATCC 6538.
Experiment [3] relates to Escherichia coli. Briefly: Ratio of Chloromycin MIC to compound MIC for Escherichia coli ATCC 8099.
The subject of experiment [4] is Bacillus. In words: Ratio of Chloromycin MIC to compound MIC for Bacillus proteus ATCC 13315.
Experiment [5] relates to Aspergillus fumigatus. Briefly: Antifungal activity against Aspergillus fumigatus ATCC 96918 after 24 hrs by twofold serial dilution method. The settings on record: ATCC 96918, 24 h. The essentials: (§1)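 A fungal spore suspension was made in sterile distilled water from a 1-day-old culture grown on Sabouraud agar, then tested against serial dilutions of compounds (DMSO stocks) to determine MIC.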

The subject of experiment [6] is Candida albicans. In words: Antifungal activity against Candida albicans ATCC 76615 after 24 hrs by twofold serial dilution method. The settings on record: ATCC 76615, 24 h. The essentials: as §1
In experiment [7] the test system is Bacillus. In words: Antibacterial activity against Bacillus proteus ATCC 13315 after 24 hrs by twofold serial dilution method. The settings on record: ATCC 13315, 24 h. The method in brief: (§2)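 Each bacterial suspension was adjusted with sterile saline to 1 × 10⁵ CFU. Compounds were first dissolved in DMSO as stock solutions, then diluted in Mueller–Hinton broth in twofold steps (8, 4, 2, 1, 0.5, 0.25). Dilutions were inoculated and incubated at 37 °C for 24 h, and MIC was read. DMSO plus inoculum without drug served as a solvent control.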

The test system of experiment [8] is Pseudomonas aeruginosa. Briefly: Antibacterial activity against Pseudomonas aeruginosa ATCC 27853 after 24 hrs by twofold serial dilution method. The settings on record: ATCC 27853, 24 h. The essentials: as §2
Experiment [9] relates to Bacillus subtilis. In words: Antibacterial activity against Bacillus subtilis ATCC 21216 after 24 hrs by twofold serial dilution method. The settings on record: ATCC 21216, 24 h. The essentials: as §2
The subject of experiment [10] is Staphylococcus aureus. In words: Antibacterial activity against Staphylococcus aureus ATCC 6538 after 24 hrs by twofold serial dilution method. The settings on record: ATCC 6538, 24 h. The essentials:
as §2

Experiment [11] has as its system Bacillus subtilis. In words: Ratio of Chloromycin MIC to compound MIC for Bacillus subtilis ATCC 21216.
Experiment [12] concerns Escherichia coli. Briefly: Antibacterial activity against Escherichia coli ATCC 8099 after 24 hrs by twofold serial dilution method. The settings on record: ATCC 8099, 24 h. The method in brief:
as §2

For experiment [13], the system named is Staphylococcus aureus. Briefly: Antibacterial activity against methicillin-resistant Staphylococcus aureus N315 after 24 hrs by twofold serial dilution method. The settings on record: N315, 24 h. The essentials: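 Compounds were dissolved in DMSO as stock, then diluted twofold in Mueller–Hinton broth. Chloromycin and norfloxacin were run as reference drugs. The inoculum was adjusted in sterile saline to 1 × 10⁵ CFU, and a DMSO-plus-inoculum well served as solvent control. Plates were incubated at 37 °C for 24 h and read as MIC.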

The subject of experiment [14] is Staphylococcus aureus. In words: Ratio of Norfloxacin MIC to compound MIC for Staphylococcus aureus ATCC 6538.

With `OC(Cn1c[n+](CCOc2ccc3ccccc3c2)cn1)(Cn1c[n+](CCOc2ccc3ccccc3c2)cn1)c1ccc(F)cc1F.[Br-].[Br-]`, the Ratio in experiment [1], in [2], in [3], in experiment [4] and in experiment [11] was 4 throughout. Moreover, the MIC in experiment [5] is 128 µg/mL; in [6], 8 µg/mL; in experiment [7], 4 µg/mL; in [8], 8 µg/mL; in [9], 64 µg/mL; in experiment [10], 4 µg/mL. Also, the MIC in experiment [12] came to 2 µg/mL; in experiment [13], 32 µg/mL.
As to `CCCCCCCC[n+]1cnn(CC(O)(Cn2c[n+](CCCCCCCC)cn2)c2ccc(F)cc2F)c1.[Br-].[Br-]`, the results for the Ratio in experiment [2] and in experiment [14] were 64 and 8, respectively. Moreover, the MIC in experiment [5] came to 128 µg/mL; in [6], 2 µg/mL; in [7], 64 µg/mL; in experiment [8], 8 µg/mL; in [9], 32 µg/mL; in experiment [10], 1 µg/mL. Further, the MIC in [12] is 1 µg/mL; in [13], 8 µg/mL.

Usually MIC stands for the lowest concentration found to suppress growth. Read a low MIC as a more susceptible organism.
